Yeast life ext: extends the lifespan of yeast | S. cerevisiae growth with nicotinamide, OD615; deaD strain in restrictive glucose medium | inhibition of the nicotinamide effect, % at 10 µM | 130,000 tested, 0.68% active | AID 775;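 active = inhibition above a set limit, placed 3 SD over the median of all compounds, cut at about 26% in these data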
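Assay system: engineered S. cerevisiae DeaD replicative-lifespan strain, galactose-grown log-phase cells; Buffer or medium: CSMM-D glucose medium, restrictive; Probe or stimulus: nicotinamide 1.5 mM; Compound: single dose 10 µM compound, 0.25% DMSO; Schedule: 4 h preincubation then 48 h treatment at 30 °C; Technique: OD615 measurement.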
Measles CPE: protection of cells from measles virus; protection (pct of control), % at 4 µM; Measles virus-infected cells, CPE protection, absorbance; AID 841; 140,000 tested, 1.5% active; in the data active = protection mostly above about 24%, no sharp cut-off; inactive = mostly below about 26%
Yeast growth inh: reduces growth of yeast BB579 in restrictive medium | S. cerevisiae BB579 growth, OD615, 48 h | inhibition, % at 10 µM | 140,000 tested, 0.51% active;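 active = inhibition above a set limit, 3 SD over the mean compound inhibition, cut at about 44% in these data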
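Test system: S. cerevisiae DeaD strain BB579 yeast; Medium: restrictive CSMM-D medium; Compound: one dose, 10 µM compound with 0.25% DMSO; Incubation: 4 h cell preincubation, 48 h compound exposure, 30 °C humidified; Signal: OD at 615 nm; Benchmarks: amphotericin B at 10 µg/mL as positive control.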
RAM inhibit: blocks the yeast RAM network; S. cerevisiae dse1pr::URA3 reporter, 5-FOA growth OD615, 2 d; analog-sensitive cbk1-as2 kinase mutant strain; inhibition, % at 50 µM; 190,000 tested, 1.8% active;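 active = inhibition above a set limit, 3 SD over mean compound inhibition, cut at about 8.4% in these data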;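 note: inhibition rescues growth on 5-FOA so higher OD means more RAM inhibition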
Numbers stand for hits; n = inactive; x = no result given. Compounds with a hit are over-represented: about 3.8% of the library has one in this group of screens.

SMILES	Yeast life ext	Measles CPE	Yeast growth inh	RAM inhibit
CCOC(=O)C1(C)NC(c2ccco2)C2C(=O)N(CC)C(=O)C21 (stereo not drawn)	x	x	x	n
O=C(NC(=S)Nc1nc2c(s1)CSc1ccccc1-2)c1ccccc1	66	n	n	n
CCOC(=O)c1c(C)oc2c1c(C(c1cccnc1)N1CCOCC1)c(O)c1ccccc12 (stereo not drawn)	40	n	n	n
CC(=O)c1cccc(NS(=O)(=O)c2ccc(N/C=C/C(=O)c3ccc(F)cc3)cc2)c1	n	n	n	9.6
CC(CN1CCOCC1)OC(=O)c1ccccc1Br (stereo not drawn)	n	56	n	n
Clc1ccc(-n2nnnc2-c2ccccc2)cc1	n	52	n	n
CCCNC(=O)N1CCN(Cc2ccco2)CC1	x	x	x	n
Cc1ccc(C2CC(C(F)(F)F)n3nc(C(=O)Nc4c(C)n(C)n(-c5ccccc5)c4=O)cc3N2)cc1 (stereo not drawn)	x	x	x	9.9
Cn1nc(C(F)(F)F)c(/C=N/OC(=O)c2ccccc2)c1Sc1ccc(Cl)cc1	n	n	n	10.4
O=[N+]([O-])c1cccc(-c2cn(-c3ccccc3)c(=S)[nH]2)c1	x	x	x	n
O=C(CSc1nc(-c2ccccc2Cl)ns1)c1ccc(Cl)cc1	n	n	n	10.5
COC(=O)Cn1c(=NC(=O)c2nc3ccccc3s2)sc2cc(S(N)(=O)=O)ccc21	n	n	n	8.6
Cc1ccc(SC(c2ccccc2)C(Cn2cncn2)C(=O)c2ccccc2)cc1 (stereo not drawn)	n	n	n	n
Cc1nonc1OCCCNc1ccc([N+](=O)[O-])cc1Cl	x	x	x	n
c1cnc(Sc2ccc3nnnn3n2)nc1	x	x	x	n
Cn1c2ccccc2c2cc(C(=O)O)ccc21	n	n	77	n
N#CC(C#N)=CC1=C2OC(c3ccccc3)=CC(c3ccccc3)=C2CCC1	n	n	n	10.0
N#CC(C#N)=C1CCc2ccccc2N1	x	59	n	n
Cc1cc(Cl)ccc1Oc1ncc(-c2ccc(Cl)cc2)cn1	n	n	n	11
COc1ccc([C@@H]2Sc3cc(OC)ccc3N(CCN(C(C)C)C(C)C)C(=O)[C@H]2OC(C)=O)cc1	x	48	n	n
Cc1ccc(-c2cc(-c3ccccc3)c3c(N)c(S(C)(=O)=O)sc3n2)cc1	n	n	n	n
N#C/C(=C/c1cc(Br)cs1)C(=O)NCC1CCCO1 (stereo not drawn)	n	37	n	n
COc1ccccc1NC(=O)COC(=O)c1ccccc1C(=O)N1CCN(c2ccccc2)CC1	x	x	x	n
Cc1nn(-c2cccc(C(F)(F)F)c2)c(Cl)c1/C=N/Nc1cccc(C(=O)O)c1	n	n	94	n
NC(=S)N=Nc1c(O)[nH]c2c(Br)cc(Br)cc12	x	x	x	n
SMILES	Yeast life ext	Measles CPE	Yeast growth inh	RAM inhibit
COC(=O)[C@@H](NC(=O)Nc1ccc(C(C)=O)cc1)C(C)C	n	104.2	n	n
CC(=O)OC[C@H]1O[C@H](C/C=N/OC[C@@H](O)[C@H]2O[C@@H]3OC(C)(C)O[C@@H]3[C@H]2O)C=C[C@@H]1OC(C)=O	n	n	n	n
N#C/C(=C\c1cccnc1)C(=O)NC1CCCCC1	32.5	n	n	n
O=[N+]([O-])c1ccc(N/N=C/c2ccc[nH]2)cc1	n	n	87	8.9
CC[n+]1c(/C=C2\C=C(C)CC(C)(C)C2)sc2ccccc21	40.0	n	n	n
CCCCC(=O)Nc1ccc(NC(=O)c2ccc([N+](=O)[O-])cc2)cc1OC	n	n	n	9.1
CCc1ccc(N(C(=O)Cc2cccs2)C(C(=O)NC2CCCCC2)c2cn(C)nc2C)cc1 (stereo not drawn)	n	n	n	8.5
C=CCn1c(CCc2cc(C(C)(C)C)c(O)c(C(C)(C)C)c2)n[nH]c1=S	x	x	x	n
Nc1ccc(O)cc1C(=O)OCC(=O)c1ccc(C2CCCCC2)cc1	n	n	n	10
CC(Cc1ccccc1)N/C=C1/CC(=O)NC1=O (stereo not drawn)	n	n	n	n
COc1ccccc1NC(=O)Cc1noc(CSc2cccc[n+]2[O-])n1	n	n	95.0	n
Cc1cc(C)cc(N(C(=O)c2sc(C)nc2C)C(C(=O)NC(C)(C)C)c2ccncc2)c1 (stereo not drawn)	x	x	x	n
CCOC(=O)CSc1nnc(CSc2nc3sc4c(c3c(=O)[nH]2)CCC4)n1C	n	n	n	8.7
COc1cccc(C(=O)/C=C/Nc2ccc(S(=O)(=O)Nc3onc(C)c3C)cc2)c1	n	n	n	8.9
Cc1cccc(N2CCN(C(=O)c3cn4ccccc4n3)CC2C)c1 (stereo not drawn)	x	x	x	n
Cc1ccc(Nc2cc(-n3nc(C)cc3C)ncn2)c(C)c1	n	n	n	9.1
CCCCSc1nc(NCc2ccco2)c2c3c(sc2n1)COC(C)(C)C3	n	n	n	10
Cc1c(C(=O)Nc2cccc(N(C)S(C)(=O)=O)c2)cccc1[N+](=O)[O-]	x	x	x	n
O=C(COC(=O)CCSc1ccccc1)NCc1ccccc1Cl	n	75	n	n
Cc1ccc(NC(=S)N(Cc2ccco2)C2CCN(C(C)C)CC2)cc1	n	39	n	n
CCOC(=O)c1sc(NC(=O)CSc2n[nH]c(CC(C)C)n2)nc1C	n	n	n	n
COc1ccc(NC(=O)C(NC(=O)c2ccc(=O)[nH]c2)c2ccc(C)cc2)cc1 (stereo not drawn)	n	32.8	n	n
CCCCCSc1nc2c(c(=O)[nH]c(=O)n2C)n1C	58	n	n	n
CC(C)(C)n1nnnc1SCC(=O)Nc1nn(-c2ccccc2)nc1C(N)=O	x	x	x	n
C=CCOc1cccc(CNn2nnnc2N)c1	x	x	x	n
SMILES	Yeast life ext	Measles CPE	Yeast growth inh	RAM inhibit
COc1ccc(-c2noc(CCC(=O)N3CCN(c4cc(C)ccc4C)CC3)n2)cc1	n	n	n	n
COc1cc(C(=O)Nc2ccc(S(=O)(=O)N3CCOCC3)cc2)c([N+](=O)[O-])cc1OC	x	x	x	n
N#Cc1ccccc1NC(=O)c1ccc2c(Cl)c3c(nc2c1)CCCC3	n	n	45	n
N#CC(C(=O)NCCc1ccccc1)c1nc2ccccc2nc1N1CCCCC1 (stereo not drawn)	n	40.9	n	n
CC(=O)c1c(C)n(C)c2ccc(OC(=O)c3ccc([N+](=O)[O-])cc3)cc12	x	x	x	n
COC(=O)c1cccc(NC(=O)c2nn(C(C)C)c(=O)c3ccccc23)c1	n	n	n	n
O=C1C/C(=C/NCc2ccccc2)C(=O)N1	n	41	n	n
COC(c1ccccc1)c1nnc(CCC(=O)N(C)Cc2cccc(-n3cccn3)c2)o1 (stereo not drawn)	x	x	x	n
CC(C)(C)c1cc(C(=O)O)n[nH]1	n	n	n	n
Cc1cc(C)n(-c2ccc(C(=O)OCC(=O)Nc3ccc([N+](=O)[O-])cc3)cc2)n1	n	44.1	n	n
COc1ccccc1CNC(=O)COC(=O)c1ccc(Cl)c(N)c1	x	x	x	n
CCCn1c(NC(=O)c2ccco2)nc2ccccc21	n	n	n	n
CCOC(=O)N1CCC(NC(=O)c2cccc3c2C(=O)N(c2ccc(OC)cc2)C3)CC1	n	n	n	n
O=[N+]([O-])c1cc2oc3c(c2c(C=NCc2ccccc2)c1O)CCCC3	68.9	n	n	n
CC1=C(C(=O)OCc2ccccc2)C(c2ccc3ccccc3c2)NC(=O)N1CCCCCC(=O)O (stereo not drawn)	n	n	n	n
COc1ccc(OC)c(NC(=O)Cn2cc(C(=O)c3ccco3)c3ccccc32)c1	n	n	n	n
Cc1nc(SCC(=O)N2CC(C)OC(C)C2)nc(C)c1C (stereo not drawn)	n	26	n	n

Bioassay records from PubChem.
